Screening results from PubChem BioAssay.
STAT3 act: STAT3 signaling activation. 0.91% of 190,000 active. AID 871. activation (% of control), % at 5.6 µM. U3A cells, IL-6 STAT3-luciferase reporter, luminescence; 100% = signal with IL-6 EC80 alone;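 active = activation above the screen-wide mean of compound activation plus 3 SD, cut at about 130% in these data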;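 note: 0% = background luminescence of wells with medium and substrate only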
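Test system: Human STAT1-deficient U3A cells with stable STAT3-luciferase reporter | Also added: Interleukin-6, 33 ng/mL | Timing: Compound pre-incubation 1 h before IL-6, then 6 h stimulation at 37 °C | Technique: Luciferase reporter luminescence | Read-out: Percent of IL-6-only median luminescence | Benchmarks: IL-6-only wells as 100% reference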
STAT3 inh: reduces IL-6 driven STAT3 reporter signal. U3A cells, IL-6 STAT3-luciferase reporter, luminescence; host cell line lacks STAT1. inhibition, % at 5.5 µM. 0.89% of 190,000 active. AID 862;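 active = inhibition above the mean inhibition across all screened compounds plus 3 SD, cut at about 44% in these data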;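 note: 0% = DMSO only wells and 100% = 100 µM nifuroxazide control wells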
STAT1 activator: activators of IFN-gamma induced STAT1 signaling; 2.6% of 200,000 active; AID 932; NIH 3T3 STAT1-luciferase reporter, luminescence; 100% = IFN-gamma alone, no compound; activation (% of control), % at 5.5 µM;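 active = activation above the screen-wide mean activation plus 3 SD, cut at about 130% in these data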;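 note: raw ratio to IFN-gamma control signal so 100% means no change and 0% no light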
NF-kB neuron act: raises NF-kB expression in human neuronal cells; 1.6% of 190,000 active; fold change at 12.5 µM; NF-kB reporter expression; stronger effect = higher value; in the data active = fold change above about 3.3
APP 5'UTR act: activates APP 5'UTR luciferase reporter. AID 1276. activation, % at 2 µM. 1% of 190,000 active. SH-SY5Y APP 5'UTR luciferase reporter, luminescence; zero percent = DMSO vehicle wells;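 active = activation above a set limit, based on mean plus 3 SD of controls, cut at about 140% in these data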
STAT1 inh: inhibitors of IFN-gamma induced STAT1 signaling. AID 920. 0.35% of 200,000 active. inhibition, % at 5.5 µM. NIH 3T3 STAT1-luciferase reporter, luminescence;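 active = inhibition above a set limit, the mean inhibition across all tested compounds plus 3 SD, cut at about 34% in these data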;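 note: 0% = IFN-gamma with DMSO and 100% = IFN-gamma with 300 µM nifuroxazide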
Starred values were filed as active, the others as inactive; . = no result given. In the library only some 4.9% were active in any assay of this set; here they are far more common.

SMILES	STAT3 act	STAT3 inh	STAT1 activator	NF-kB neuron act	APP 5'UTR act	STAT1 inh
CCOC1(/N=C(\C)NS(=O)(=O)c2ccc(Cl)cc2)C(C)=CC(=O)C=C1C	102	5	105	0.85	5	-7
Cc1ccccc1-n1c(C)nnc1SCc1nc2ccccc2s1	142*	-44	132*	1.5	141*	-35
Cc1ccc(C(C)C)c(OCC(=O)Nc2ccc(Cl)cn2)c1	104	-5	76	1.1	-1	26
Cc1csc(NC(=O)c2cncc(Br)c2)n1	86	22	128	3.3*	132	-32
Cc1ccc(S(=O)(=O)N2CCN(CC(=O)N(CC(C)C)c3c(N)n(CC(C)C)c(=O)[nH]c3=O)CC2)c(C)c1	96	6	100	1.3	9	0
O=C(NCc1ccco1)c1cc(-c2ccc(F)cc2)on1	103	0	142*	2.8	45	-46
N#CC1=C(N)Oc2cc(N)ccc2C1c1cccnc1 (configuration not stated)	101	2	109	0.85	17	-10
Cc1cccc(NC(=O)C2NC(=O)CC2c2ccccc2)c1C (configuration not stated)	98	8	100	0.87	-12	0
Cc1noc(N)c1C(=O)Nc1ccc(C(C)(C)C)cc1	99	6	143*	4*	75	-47
Cc1[nH]c2ccccc2c1C(=O)CSC(=S)N(C)C1CCCCC1	96	8	106	0.99	12	-7
Cc1ccsc1C(=O)NNC(=O)C1CC=CCC1C(=O)O (configuration not stated)	108	-6	144*	1.5	58	-49
O=C(Nc1ccc(Cl)cn1)c1cccc(F)c1	91	18	146*	3.6*	55	-51
CCOC(=O)C1(Cc2cccc(OC)c2)CCCN(C(=O)c2cc(C)[nH]n2)C1 (configuration not stated)	112	-11	140*	2.5	34	-45
COc1cc(/C=N/NS(=O)(=O)c2ccc(C)cc2)ccc1OCc1ccc(C(=O)O)cc1	56	54*	22	2.8	-33	85*
CCOc1ccc(C(=O)Nc2ncccc2Cl)cc1	95	10	129*	2.5	43	-34
O=C(/C=C/c1ccnc2ccccc12)c1cccs1	78	33	103	1	183*	-4
COc1ccccc1-c1nn2c(C3COc4ccccc4O3)nnc2s1 (configuration not stated)	133*	-36	102	1.1	-2	-2
O=C1CCN(S(=O)(=O)c2ccc(Br)cc2)CCN1	107	-6	101	0.98	-3	-2
CCOc1ccc(NC(=O)CNC(=O)COc2ccccc2)cc1	93	8	96	0.99	15	5
CCOC(=O)C1(CCc2ccccc2)CCN(C(=O)CCn2cncn2)CC1	109	-5	139*	.	41	-46
O=C(CN1CCCC1)Nc1ccc(Oc2ccc(NC(=O)CN3CCCC3)cc2)cc1	99	6	93	0.95	2	8
CCOc1ccc(NC(=O)c2ccccc2CO)cc1	94	12	126	1.7	32	-28
CCCCSc1nnc2c(n1)[nH]c1ccccc12	80	21	140*	2.3	30	-43
Cc1ccc(N2CN=C(c3ccccc3)NC2=S)cc1	87	20	130*	2.3	77	-33
Cc1ccc(C(=O)COC(=O)c2cn(-c3ccccc3)nc2-c2ccccc2)cc1[N+](=O)[O-]	94	6	101	1.6	-5	-1
O=C(Nc1sc2c(c1C(=O)O)CCCCC2)c1cccs1	102	2	116	1.9	174*	-21
CS(=O)c1ccccc1-c1nc(-c2cccc(Cl)c2)no1 (configuration not stated)	85	20	118	1.4	3	-20
CCN(CC)CC(=O)Nc1ccc(C)cc1Br	111	-11	104	1.3	13	-4
Oc1oc(-c2ccccc2)nc1/C=N/c1ccccn1	102	3	129*	1.9	73	-31
